Measurements published in ChEMBL document CHEMBL5058577, “EUbOPEN Chemogenomics Library 2 (Multiplex)” (2022).

Test system: U2OS
Assay: Multiplex assay against U2OS
Format: toxicity, cell-based
Conditions: human
Procedure, shortened: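 Live cells were stained at seeding with Hoechst33342, BioTracker Green Microtubule Cytoskeleton Dye, MitoTracker Red and Annexin V Alexa Fluor 680, then imaged on a CQ1 microscope at 37°C and 5% CO2 after compound addition. CellPathfinder machine-learning gating split cells into Hoechst high-intensity objects or normal cells. Normal cells were split into healthy, pyknosed or fragmented nuclei, and pyknosed cells into mitotic or apoptotic. Tubulin, mitochondrial-mass and membrane-permeability phenotypes are per cents of healthy-nucleus cells.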

[1] = 12 h, 1 µM, compound concentration 1 uM, replicate 1
[2] = 12 h, 1 µM, compound concentration 1 uM, replicate 2
[3] = 12 h, 10 µM, compound concentration 10 uM, replicate 1
[4] = 12 h, 10 µM, compound concentration 10 uM, replicate 2
[5] = 24 h, 1 µM, compound concentration 1 uM, replicate 1
[6] = 24 h, 1 µM, compound concentration 1 uM, replicate 2
[7] = 24 h, 10 µM, compound concentration 10 uM, replicate 1
[8] = 24 h, 10 µM, compound concentration 10 uM, replicate 2
[9] = 48 h, 1 µM, compound concentration 1 uM, replicate 1
[10] = 48 h, 1 µM, compound concentration 1 uM, replicate 2
[11] = 48 h, 10 µM, compound concentration 10 uM, replicate 1
[12] = 48 h, 10 µM, compound concentration 10 uM, replicate 2

Cc1cc(O)c(-c2ccc([C@@H](C)CN(C)C)cc2)c2c1[nH]c(=O)c1sccc12
Population Apoptotic (%) [1]: 80%
Population Fragmented Nuclei (%) [1]: 38%
Population Healthy Nuclei (%) [1]: 48%
Population Hoechst High Intensity Objects (%) [1]: 4%
Population Membrane Permeable-Phenotype (%) [1]: 21%
Population Mitochondria Different-Phenotype (%) [1]: 17%
Population Mitotic Cells (%) [1]: 19%
Population Normal (%) [1]: 95%
Population Pyknosed Nuclei (%) [1]: 12%
Population Tubulin-Different-Phenotype (%) [1]: 12%
Total Cell Count [1]: 252
Population Apoptotic (%) [2]: 70%
Population Fragmented Nuclei (%) [2]: 25%
Population Healthy Nuclei (%) [2]: 63%
Population Hoechst High Intensity Objects (%) [2]: 2%
Population Membrane Permeable-Phenotype (%) [2]: 9%
Population Mitochondria Different-Phenotype (%) [2]: 14%
Population Mitotic Cells (%) [2]: 30%
Population Normal (%) [2]: 97%
Population Pyknosed Nuclei (%) [2]: 11%
Population Tubulin-Different-Phenotype (%) [2]: 14%
Total Cell Count [2]: 89
Population Apoptotic (%) [3]: 64%
Population Fragmented Nuclei (%) [3]: 28%
Population Healthy Nuclei (%) [3]: 50%
Population Hoechst High Intensity Objects (%) [3]: 4%
Population Membrane Permeable-Phenotype (%) [3]: 54%
Population Mitochondria Different-Phenotype (%) [3]: 62%
Population Mitotic Cells (%) [3]: 35%
Population Normal (%) [3]: 95%
Population Pyknosed Nuclei (%) [3]: 21%
Population Tubulin-Different-Phenotype (%) [3]: 72%
Total Cell Count [3]: 222
Population Apoptotic (%) [4]: 69%
Population Fragmented Nuclei (%) [4]: 20%
Population Healthy Nuclei (%) [4]: 56%
Population Hoechst High Intensity Objects (%) [4]: 8%
Population Membrane Permeable-Phenotype (%) [4]: 22%
Population Mitochondria Different-Phenotype (%) [4]: 61%
Population Mitotic Cells (%) [4]: 30%
Population Normal (%) [4]: 91%
Population Pyknosed Nuclei (%) [4]: 22%
Population Tubulin-Different-Phenotype (%) [4]: 45%
Total Cell Count [4]: 110
Population Apoptotic (%) [5]: 92%
Population Fragmented Nuclei (%) [5]: 43%
Population Healthy Nuclei (%) [5]: 34%
Population Hoechst High Intensity Objects (%) [5]: 8%
Population Membrane Permeable-Phenotype (%) [5]: 20%
Population Mitochondria Different-Phenotype (%) [5]: 25%
Population Mitotic Cells (%) [5]: 7%
Population Normal (%) [5]: 91%
Population Pyknosed Nuclei (%) [5]: 21%
Population Tubulin-Different-Phenotype (%) [5]: 19%
Total Cell Count [5]: 256
Population Apoptotic (%) [6]: 100%
Population Fragmented Nuclei (%) [6]: 41%
Population Healthy Nuclei (%) [6]: 41%
Population Hoechst High Intensity Objects (%) [6]: 6%
Population Membrane Permeable-Phenotype (%) [6]: 15%
Population Mitochondria Different-Phenotype (%) [6]: 21%
Population Mitotic Cells (%) [6]: 0%
Population Normal (%) [6]: 93%
Population Pyknosed Nuclei (%) [6]: 17%
Population Tubulin-Different-Phenotype (%) [6]: 12%
Total Cell Count [6]: 83
Population Apoptotic (%) [7]: 81%
Population Fragmented Nuclei (%) [7]: 36%
Population Healthy Nuclei (%) [7]: 35%
Population Hoechst High Intensity Objects (%) [7]: 9%
Population Membrane Permeable-Phenotype (%) [7]: 16%
Population Mitochondria Different-Phenotype (%) [7]: 70%
Population Mitotic Cells (%) [7]: 18%
Population Normal (%) [7]: 90%
Population Pyknosed Nuclei (%) [7]: 27%
Population Tubulin-Different-Phenotype (%) [7]: 47%
Total Cell Count [7]: 210
Population Apoptotic (%) [8]: 82%
Population Fragmented Nuclei (%) [8]: 40%
Population Healthy Nuclei (%) [8]: 31%
Population Hoechst High Intensity Objects (%) [8]: 12%
Population Membrane Permeable-Phenotype (%) [8]: 25%
Population Mitochondria Different-Phenotype (%) [8]: 62%
Population Mitotic Cells (%) [8]: 17%
Population Normal (%) [8]: 87%
Population Pyknosed Nuclei (%) [8]: 28%
Population Tubulin-Different-Phenotype (%) [8]: 34%
Total Cell Count [8]: 118
Population Apoptotic (%) [9]: 96%
Population Fragmented Nuclei (%) [9]: 53%
Population Healthy Nuclei (%) [9]: 18%
Population Hoechst High Intensity Objects (%) [9]: 17%
Population Membrane Permeable-Phenotype (%) [9]: 23%
Population Mitochondria Different-Phenotype (%) [9]: 25%
Population Mitotic Cells (%) [9]: 3%
Population Normal (%) [9]: 82%
Population Pyknosed Nuclei (%) [9]: 27%
Population Tubulin-Different-Phenotype (%) [9]: 25%
Total Cell Count [9]: 250
Population Apoptotic (%) [10]: 100%
Population Fragmented Nuclei (%) [10]: 64%
Population Healthy Nuclei (%) [10]: 19%
Population Hoechst High Intensity Objects (%) [10]: 15%
Population Membrane Permeable-Phenotype (%) [10]: 35%
Population Mitochondria Different-Phenotype (%) [10]: 35%
Population Mitotic Cells (%) [10]: 0%
Population Normal (%) [10]: 84%
Population Pyknosed Nuclei (%) [10]: 15%
Total Cell Count [10]: 120
Population Apoptotic (%) [11]: 96%
Population Fragmented Nuclei (%) [11]: 50%
Population Healthy Nuclei (%) [11]: 17%
Population Hoechst High Intensity Objects (%) [11]: 20%
Population Membrane Permeable-Phenotype (%) [11]: 25%
Population Mitochondria Different-Phenotype (%) [11]: 45%
Population Mitotic Cells (%) [11]: 3%
Population Normal (%) [11]: 79%
Population Pyknosed Nuclei (%) [11]: 31%
Population Tubulin-Different-Phenotype (%) [11]: 32%
Total Cell Count [11]: 220
Population Apoptotic (%) [12]: 100%
Population Fragmented Nuclei (%) [12]: 54%
Population Healthy Nuclei (%) [12]: 13%
Population Hoechst High Intensity Objects (%) [12]: 15%
Population Membrane Permeable-Phenotype (%) [12]: 64%
Population Mitochondria Different-Phenotype (%) [12]: 50%
Population Mitotic Cells (%) [12]: 0%
Population Normal (%) [12]: 84%
Population Tubulin-Different-Phenotype (%) [12]: 64%
Total Cell Count [12]: 120

COc1ccc2[nH]c(I)c(CCNC(C)=O)c2c1 [IODOMELATONIN]
Population Apoptotic (%) [1]: 68%
Population Fragmented Nuclei (%) [1]: 19%
Population Healthy Nuclei (%) [1]: 74%
Population Hoechst High Intensity Objects (%) [1]: 2%
Population Membrane Permeable-Phenotype (%) [1]: 4%
Population Mitochondria Different-Phenotype (%) [1]: 3%
Population Mitotic Cells (%) [1]: 31%
Population Normal (%) [1]: 97%
Population Pyknosed Nuclei (%) [1]: 5%
Population Tubulin-Different-Phenotype (%) [1]: 1%
Total Cell Count [1]: 282
Population Apoptotic (%) [2]: 37%
Population Fragmented Nuclei (%) [2]: 11%
Population Healthy Nuclei (%) [2]: 83%
Population Hoechst High Intensity Objects (%) [2]: 0%
Population Membrane Permeable-Phenotype (%) [2]: 5%
Population Mitochondria Different-Phenotype (%) [2]: 1%
Population Mitotic Cells (%) [2]: 62%
Population Normal (%) [2]: 99%
Population Tubulin-Different-Phenotype (%) [2]: 2%
Total Cell Count [2]: 156
Population Apoptotic (%) [3]: 77%
Population Fragmented Nuclei (%) [3]: 25%
Population Healthy Nuclei (%) [3]: 64%
Population Hoechst High Intensity Objects (%) [3]: 3%
Population Membrane Permeable-Phenotype (%) [3]: 2%
Population Mitochondria Different-Phenotype (%) [3]: 1%
Population Mitotic Cells (%) [3]: 22%
Population Normal (%) [3]: 96%
Population Pyknosed Nuclei (%) [3]: 9%
Population Tubulin-Different-Phenotype (%) [3]: 1%
Total Cell Count [3]: 231
Population Apoptotic (%) [4]: 80%
Population Fragmented Nuclei (%) [4]: 41%
Population Healthy Nuclei (%) [4]: 54%
Population Hoechst High Intensity Objects (%) [4]: 0%
Population Membrane Permeable-Phenotype (%) [4]: 10%
Population Mitochondria Different-Phenotype (%) [4]: 6%
Population Mitotic Cells (%) [4]: 20%
Population Normal (%) [4]: 99%
Population Pyknosed Nuclei (%) [4]: 3%
Population Tubulin-Different-Phenotype (%) [4]: 2%
Total Cell Count [4]: 134
Population Apoptotic (%) [5]: 86%
Population Fragmented Nuclei (%) [5]: 16%
Population Healthy Nuclei (%) [5]: 75%
Population Hoechst High Intensity Objects (%) [5]: 1%
Population Membrane Permeable-Phenotype (%) [5]: 3%
Population Mitochondria Different-Phenotype (%) [5]: 1%
Population Mitotic Cells (%) [5]: 13%
Population Normal (%) [5]: 98%
Population Pyknosed Nuclei (%) [5]: 8%
Population Tubulin-Different-Phenotype (%) [5]: 2%
Total Cell Count [5]: 354
Population Apoptotic (%) [6]: 80%
Population Fragmented Nuclei (%) [6]: 15%
Population Healthy Nuclei (%) [6]: 78%
Population Membrane Permeable-Phenotype (%) [6]: 8%
Population Mitochondria Different-Phenotype (%) [6]: 0%
Population Mitotic Cells (%) [6]: 20%
Population Pyknosed Nuclei (%) [6]: 5%
Total Cell Count [6]: 179
Population Apoptotic (%) [7]: 95%
Population Fragmented Nuclei (%) [7]: 25%
Population Healthy Nuclei (%) [7]: 66%
Population Hoechst High Intensity Objects (%) [7]: 1%
Population Membrane Permeable-Phenotype (%) [7]: 4%
Population Mitochondria Different-Phenotype (%) [7]: 1%
Population Mitotic Cells (%) [7]: 4%
Population Normal (%) [7]: 98%
Population Pyknosed Nuclei (%) [7]: 8%
Population Tubulin-Different-Phenotype (%) [7]: 1%
Total Cell Count [7]: 273
Population Apoptotic (%) [8]: 88%
Population Fragmented Nuclei (%) [8]: 34%
Population Healthy Nuclei (%) [8]: 59%
Population Membrane Permeable-Phenotype (%) [8]: 7%
Population Mitochondria Different-Phenotype (%) [8]: 5%
Population Mitotic Cells (%) [8]: 11%
Population Pyknosed Nuclei (%) [8]: 5%
Population Tubulin-Different-Phenotype (%) [8]: 2%
Total Cell Count [8]: 153
Population Apoptotic (%) [9]: 92%
Population Fragmented Nuclei (%) [9]: 12%
Population Healthy Nuclei (%) [9]: 79%
Population Hoechst High Intensity Objects (%) [9]: 1%
Population Membrane Permeable-Phenotype (%) [9]: 5%
Population Mitochondria Different-Phenotype (%) [9]: 2%
Population Mitotic Cells (%) [9]: 7%
Population Normal (%) [9]: 98%
Population Pyknosed Nuclei (%) [9]: 7%
Population Tubulin-Different-Phenotype (%) [9]: 3%
Total Cell Count [9]: 509
Population Apoptotic (%) [10]: 86%
Population Fragmented Nuclei (%) [10]: 13%
Population Healthy Nuclei (%) [10]: 81%
Population Membrane Permeable-Phenotype (%) [10]: 4%
Population Mitotic Cells (%) [10]: 13%
Population Pyknosed Nuclei (%) [10]: 5%
Total Cell Count [10]: 284
Population Apoptotic (%) [11]: 97%
Population Fragmented Nuclei (%) [11]: 21%
Population Healthy Nuclei (%) [11]: 68%
Population Hoechst High Intensity Objects (%) [11]: 2%
Population Membrane Permeable-Phenotype (%) [11]: 5%
Population Mitochondria Different-Phenotype (%) [11]: 0%
Population Mitotic Cells (%) [11]: 2%
Population Normal (%) [11]: 97%
Population Pyknosed Nuclei (%) [11]: 9%
Population Tubulin-Different-Phenotype (%) [11]: 2%
Total Cell Count [11]: 373
Population Apoptotic (%) [12]: 100%
Population Fragmented Nuclei (%) [12]: 29%
Population Healthy Nuclei (%) [12]: 65%
Population Hoechst High Intensity Objects (%) [12]: 0%
Population Membrane Permeable-Phenotype (%) [12]: 7%
Population Mitochondria Different-Phenotype (%) [12]: 5%
Population Mitotic Cells (%) [12]: 0%
Population Normal (%) [12]: 99%
Population Pyknosed Nuclei (%) [12]: 5%
Population Tubulin-Different-Phenotype (%) [12]: 4%
Total Cell Count [12]: 209
